Among the data in ChEMBL document CHEMBL1123453, “Quinazoline antifolates inhibiting thymidylate synthase: benzoyl ring modifications” (J Med Chem, 1986) are IC50 values, retold here.

In assay [1] the target is T1, Thymidylate synthase (Mus musculus, UniProt P07607). In words: In vitro inhibition of L1210 thymidylate synthase with CB3717 as control. Summed up: (§1)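 Thymidylate synthase purified from L1210 cells; IC50 determined, with CB3717 assayed as the reference control alongside each compound.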
T1 sequence (P07607 whole entry): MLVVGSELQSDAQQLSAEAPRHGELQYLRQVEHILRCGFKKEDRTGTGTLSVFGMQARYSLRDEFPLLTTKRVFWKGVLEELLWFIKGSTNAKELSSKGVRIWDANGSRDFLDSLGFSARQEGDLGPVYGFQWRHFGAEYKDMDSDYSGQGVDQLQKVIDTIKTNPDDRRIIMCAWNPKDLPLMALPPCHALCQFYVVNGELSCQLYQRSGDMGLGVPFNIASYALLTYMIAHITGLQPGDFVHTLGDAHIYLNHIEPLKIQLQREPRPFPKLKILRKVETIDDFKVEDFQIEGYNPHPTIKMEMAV
Assay [2] addresses T1, Thymidylate synthase. Kind of assay: In vitro inhibition of L1210 thymidylate synthase. Summed up:
as §1

Assay [3] deals with L1210. In words: The compound was evaluated for the inhibition of growth of L1210 cells in culture. Format: functional, cell-based. The settings on record: Mus musculus. The procedure, abridged:
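L1210 cells grown in culture; growth inhibition reported as the ID50 in μM.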

The target in assay [4] is T2, Dihydrofolate reductase (Mus musculus, UniProt P00375).
T2 sequence (P00375 whole entry): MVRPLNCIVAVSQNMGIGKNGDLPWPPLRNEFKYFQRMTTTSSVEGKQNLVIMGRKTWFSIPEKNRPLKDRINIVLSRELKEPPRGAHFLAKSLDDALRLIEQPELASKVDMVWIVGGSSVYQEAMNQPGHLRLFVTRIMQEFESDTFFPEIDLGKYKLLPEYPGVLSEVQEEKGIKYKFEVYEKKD
In words: The compound was evaluated in vitro for inhibition of purified L1210 dihydrofolate reductase.

Take `C#CCN(Cc1ccc2nc(N)nc(O)c2c1)c1ccc(C(=O)NC(CCC(=O)O)C(=O)O)c(Cl)c1` (configuration not stated): the IC50 (in general, the concentration at which inhibition is half-maximal) was 0.014 µM in assay [1], 0.03 µM in assay [2], 12 µM in assay [3] and 11 µM in assay [4].

Regarding `C#CCN(Cc1ccc2nc(N)nc(O)c2c1)c1ccc(C(=O)NC(CCC(=O)O)C(=O)O)cc1Cl` (configuration not stated), the IC50 amounted to 0.0144 µM in assay [1], 5 µM in assay [2], 72 µM in assay [3] and 3 µM in assay [4].

With `C#CCN(Cc1ccc2nc(N)nc(O)c2c1)c1ccc(C(=O)NC(CCC(=O)O)C(=O)O)c(C)c1` (configuration not stated), the IC50 in assay [1] amounted to 0.019 µM; in assay [2] it was 0.4 µM; in assay [3], 24 µM; in assay [4] it was 25 µM.

Regarding `C#CCN(Cc1ccc2nc(N)nc(O)c2c1)c1c(Cl)cc(C(=O)NC(CCC(=O)O)C(=O)O)cc1Cl` (configuration not stated), the IC50 in assay [1] was 0.0144 µM; in assay [2] it was greater than 5 µM; in assay [3], 37 µM; in assay [4], 3 µM.

In turn, `C#CCN(Cc1ccc2[nH]c(N)nc(=O)c2c1)c1ccc(C(=O)NC(CCC(=O)O)C(=O)O)cc1` (configuration not stated) yielded an IC50 in assay [3] of 7 µM.
